PAFAH1B2 inh: blocks human PAF acetylhydrolase 1b catalytic subunit 2 | 340,000 tested, 1.2% active | inhibition, % at 3.39 µM | P68402 | recombinant PAFAH1B2, FP-rhodamine activity probe, fluorescence polarization | AID 492953;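 active = inhibition above the mean of all tested compounds plus 3 SD, cut at about 24% in these data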;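 note: 0% = enzyme with DMSO and 100% = wells lacking PAFAH1B2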
PAFAH1B3 FP inh: inhibitors of human PAFAH1B3 | 340,000 tested, 0.28% active | inhibition, % at 3.39 µM | recombinant PAFAH1B3, FP-rhodamine probe, fluorescence polarization | AID 492972 | Q15102;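 active = inhibition above the screen-wide average of all tested compounds plus 3 SD, cut at about 25% in these data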;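 note: 0% = enzyme with DMSO only and 100% = wells lacking PAFAH1B3 protein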
Target sequence (Q15102 whole entry, looked up): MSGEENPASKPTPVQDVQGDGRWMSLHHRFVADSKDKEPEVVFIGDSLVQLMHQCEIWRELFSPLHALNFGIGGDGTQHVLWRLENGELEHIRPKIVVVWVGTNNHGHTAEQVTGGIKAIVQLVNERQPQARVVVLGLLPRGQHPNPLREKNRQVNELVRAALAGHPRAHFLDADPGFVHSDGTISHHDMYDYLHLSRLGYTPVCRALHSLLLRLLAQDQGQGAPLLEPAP
ASAP1 inh: ASAP1 ArfGAP inhibition. Q9ULH1. ASAP1-stimulated ARF1 GTP hydrolysis, GDP FP detection. inhibition, % at 16.5 µM. 360,000 tested, 0.19% active. AID 624377; in the data active = inhibition above about 25%;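 note: 0% = vehicle with enzyme and substrate and 100% = no enzyme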
Target sequence (Q9ULH1 325-724 limits assumed): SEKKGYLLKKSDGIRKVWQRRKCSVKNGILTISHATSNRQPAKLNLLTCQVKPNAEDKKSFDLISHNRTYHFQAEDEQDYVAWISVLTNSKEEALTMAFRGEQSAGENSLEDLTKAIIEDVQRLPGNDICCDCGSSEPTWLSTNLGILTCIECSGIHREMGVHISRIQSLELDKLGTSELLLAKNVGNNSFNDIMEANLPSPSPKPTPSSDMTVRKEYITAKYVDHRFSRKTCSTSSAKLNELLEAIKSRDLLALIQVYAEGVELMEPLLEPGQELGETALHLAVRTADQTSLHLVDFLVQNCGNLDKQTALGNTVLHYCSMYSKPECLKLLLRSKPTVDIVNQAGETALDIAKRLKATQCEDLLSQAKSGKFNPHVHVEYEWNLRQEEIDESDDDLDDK
ARFGAP1 inh: inhibitors of rat ARFGAP1; Q62848; Arfgap1-stimulated ARF1 GTP hydrolysis, GDP FP detection; inhibition, % at 16.5 µM; 360,000 tested, 0.26% active;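 active = inhibition above a per-plate limit, mean inhibition of low control wells plus 3 SD, cut at about 25% in these data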;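 note: 0% = DMSO wells with enzyme and 100% = wells lacking Arfgap1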
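Material – truncated rat Arfgap1 GAP domain · Buffer or medium – HEPES-based buffer, pH 7.5 · Reagent – human ARF1(Δ1-17)-GTP substrate · Dosing – 16.5 µM single point, 1.26% DMSO · Schedule – GTP hydrolysis reaction 2 h at 25 °C · Technique – GDP detection by fluorescence polarization · Benchmarks – No-Arfgap1 wells (100%) versus DMSO full-reaction wells (0%) · Repeats – single replicate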
PAFAH2 inh: PAFAH2 (human) inhibition. Q99487. recombinant PAFAH2, FP-rhodamine activity probe, fluorescence polarization. inhibition, % at 3.39 µM. 340,000 tested, 0.99% active;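 active = inhibition above the mean over all tested compounds plus 3 SD, cut at about 30% in these data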;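 note: inhibitors block probe labeling of enzyme so polarization drops; 0% = enzyme with DMSO and 100% = wells lacking PAFAH2 protein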
pPAFAH FP inh: pPAFAH (human) enzyme inhibition; Q13093; recombinant pPAFAH, FP-rhodamine probe fluorescence polarization; inhibition, % at 3.39 µM; 330,000 tested, 1.5% active; AID 463082;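 active = inhibition above the mean inhibition across the screen plus 3 SD, cut at about 25% in these data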;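 note: inhibitors block binding of the rhodamine activity-based probe so polarization drops; 0% = enzyme with DMSO and 100% = wells lacking pPAFAH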
The depositor's hits bear a star; x = no result shown. The list is not random: actives were taken first. Their share in the collection is about 2.7%.

SMILES | PAFAH1B2 inh | PAFAH1B3 FP inh | ASAP1 inh | ARFGAP1 inh | PAFAH2 inh | pPAFAH FP inh
NC(=O)C1CCN(c2nc(-c3cccc(Cl)c3)cs2)CC1 | -1 | 10 | 1 | -3 | -8 | 33*
Cc1ccc(CNC(=O)Cn2c(=O)n(CC(=O)N3CCCCC3)c(=O)c3sccc32)cc1 | 8 | 8 | 5 | 8 | -2 | 2
Cn1c(=O)c2c(nc(NC3CCCCC3)n2CC(=O)C23CC4CC(CC(C4)C2)C3)n(C)c1=O | 25* | -6 | 1 | 9 | 7 | 2
CC(C)C[C@H](NC(=O)N1CCOCC1)C(=O)N1CCC[C@H]1C(=O)NCc1ccccc1 | x | x | -4 | -8 | x | x
Cc1cc(C(=O)Nc2c(C)nn(Cc3ccccc3Cl)c2C)no1 | 3 | 4 | 0 | 3 | -1 | 26*
COC(=O)Cc1nnn2c1[C@H](C)[C@@H](OC)c1ccc(C(F)(F)F)cc1-2 | x | x | -6 | 5 | x | x
COc1ccccc1N1CCN(Cc2cc(Br)c(O)c3ncccc23)CC1 | 4 | 9 | 3 | 2 | 10 | 30*
O=C(c1cc(COc2ccc(F)cc2Cl)on1)N1CCN(C2CCCC2)CC1 | 1 | 4 | 5 | -5 | -7 | 26*
Cc1nn(-c2ccccc2)c(Cl)c1CN(C(=O)CCl)c1ccc(Cl)cc1 | 41* | 0 | -1 | -8 | 2 | 4
O=C(NNc1cc(Br)c(O)c(Br)c1)c1ccccc1 | 9 | -1 | 4 | -4 | 52* | 12
CCc1ccccc1S(=O)(=O)Cc1ccc(C(=O)NCc2ccc3c(c2)OCO3)o1 | 11 | 5 | 3 | 2 | 5 | 2
CCC(C)(C)C1CCc2c(sc(NC(=O)c3ccccc3C(=O)O)c2C#N)C1 (stereo not drawn) | 67* | 11 | -7 | -11 | 15 | 32*
O=C(Nc1ccc(S(=O)(=O)Nc2ccc(F)cc2)cc1)c1ccc(CN2CCOCC2)cc1 | 0 | 1 | 3 | 0 | 4 | 34*
CCCCC1O[C@@H](C)[C@@H]2CN3CCc4c([nH]c5ccccc45)[C@@H]3C[C@@H]2N1C (stereo partly drawn) | x | x | 14 | 19 | x | x
COc1ccc(OC)c(/C=N\NC(=O)c2cc3c(ccc4ccccc43)o2)c1 | -5 | -15 | 9 | 11 | -22 | 3
C=CCOn1c(=O)c(-c2ccc(OC)cc2)[n+]([O-])c2ccccc21 | 4 | 8 | -2 | -4 | 12 | 33*
O=c1[nH]c(-c2ccccc2)cn1C1CCN(Cc2ccc(-c3nc4ccc(Br)cc4nc3-c3ccccc3)cc2)CC1 | x | x | 1 | -1 | x | x
COc1ccc(NC(=S)N(CCCN2CCOCC2)C(C)c2cc3cccc(OC)c3o2)cc1 (stereo not drawn) | -1 | 7 | -12 | 12 | 6 | 28*
Nc1ccccc1SCCS(=O)(=O)c1ccc(Cl)cc1 | 28* | 6 | 0 | -2 | 8 | 2
CC(OC(=O)CCN=C1NS(=O)(=O)c2ccccc21)C(=O)N(C)c1ccccc1 (stereo not drawn) | 1 | 12 | -2 | 10 | -5 | -1
O=C1CC(SCc2nc3ccccc3[nH]2)C(=O)N1c1ccc(F)c(Cl)c1 (stereo not drawn) | 29* | 5 | -8 | 4 | 2 | 2
c1ccc(COCCc2cn(Cc3ccccc3)c3ccccc23)cc1 | x | x | 8 | 0 | x | x
CCCC(=O)N1CCCC(c2cc(C(=O)NCc3ccccc3)no2)C1 (stereo not drawn) | x | x | -7 | 6 | x | x
CCCCNC(=O)/C=C1\Sc2ccccc2NC1=O | 7 | 0 | 11 | -7 | 4 | 3
CCCCS(=O)(=O)NCC1CCN(C(=O)C(=O)c2cc3ccccc3o2)CC1 | x | x | -8 | 3 | x | x
SMILES | PAFAH1B2 inh | PAFAH1B3 FP inh | ASAP1 inh | ARFGAP1 inh | PAFAH2 inh | pPAFAH FP inh
CCOc1ccc(NC(C)c2cc(Cl)ccc2O)cc1 (stereo not drawn) | 2 | 0 | 8 | 0 | 6 | 5
Cc1ccc(-n2c(C)cc(/C=C3\SC(=O)NC3=O)c2C)cc1 | 5 | 12 | 10 | 2 | 4 | 14
CC(=O)N1CCN(c2ccc(NCc3cccc4ccccc34)cc2)CC1 | -1 | 6 | -14 | -1 | 5 | 31*
CCC(c1nnnn1-c1ccc2c(c1)OCCO2)N1CCN(c2ccc(C(F)(F)F)cc2[N+](=O)[O-])CC1 (stereo not drawn) | x | x | 15 | 18 | x | x
CCOC(=O)CNC(=O)C12CC3CC(C1)CC(c1ccc(C)cc1)(C3)C2 | 4 | 3 | 11 | 1 | -4 | 12
Cc1nc2ccc(S(=O)(=O)NCC(=O)NCCc3ccc(Cl)cc3)cc2s1 | 25* | 5 | 17 | 0 | 10 | 6
C[C@@H]1CN([C@H](C)CO)C(=O)c2cc(NS(=O)(=O)c3ccc(F)cc3)ccc2O[C@@H]1CN(C)Cc1ccc(Cl)c(Cl)c1 | 25* | 7 | -5 | 2 | 10 | 29*
Cc1cc(C(=O)O)c(C)n1-c1ccccc1 | 5 | 9 | 9 | 7 | 0 | 3
CC(C)C(C)NC(=O)CSc1nnc(-c2c[nH]c3ccccc23)o1 (stereo not drawn) | -1 | 5 | 6 | -11 | 4 | 7
O=C(COC(=O)c1ccccc1Br)NCc1cccs1 | 13 | 10 | -2 | -10 | 19 | 0
N#CCC(=O)c1ccccc1Oc1ccc(Cl)cc1 | 6 | 3 | 5 | -8 | -7 | 25*
O=C1NN(c2ccccc2)C(=O)C1=Cc1ccccc1O | x | x | -14 | -6 | x | x
CCN1CCN(S(=O)(=O)c2ccc(Cl)c(C(=O)NC3CC3)c2)CC1 | 24* | 9 | 15 | 3 | 5 | -1
CCN(CC)c1ccc(/C=N/NC(=S)NCc2ccco2)cc1 | 1 | 2 | -2 | 8 | -2 | 29*
CSc1ccc(S(=O)(=O)NC(C)c2ccccc2)cc1 (stereo not drawn) | x | x | 4 | 6 | x | 4
O=C1NCCOC(=O)[C@@H](Cc2ccc(F)cc2)C/C=C\C[C@@H]1CC(=O)N(CCO)Cc1ccccc1 | 26* | 1 | -13 | -6 | -1 | 4
Cc1noc(C)c1S(=O)(=O)N1CCCc2nc(-c3ccc(F)cc3)ccc21 | x | x | -9 | 7 | x | x
CCOC(=O)Cn1c(=O)oc2cc(S(=O)(=O)Nc3ccc(F)cc3)ccc21 | 4 | -2 | -1 | -6 | -4 | 28*
S=c1[nH]nc(-c2ccco2)n1-c1ccccc1Cl | 1 | 5 | 4 | 5 | 4 | 1
O=C(CCOc1ccccc1)N1CCN(c2ccc(O)cc2)CC1 | 2 | 3 | -3 | 1 | 12 | 31*

Bioassay records deposited in PubChem BioAssay by The Scripps Research Institute Molecular Screening Center.
